Reference: PubChem BioAssay
“And” between values parts separate entries of the source, which are not always exact repeats. Equal values may be shown once. The source made the active and inactive calls.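 Rule for the calls, unless noted: active = fluorescence slope after compound addition differing from the mean of all tested samples at 99.7% confidence, mostly higher but some lower; inactive = the rest.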

Tests used:
[1] = inhibitors of TNFa-induced NFkB p65 translocation, primary screen, imaging, HUVEC, MLSMR starter and 10KST1 sets (AID 438;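 active = inhibition above 20% together with a positive visual image hit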;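 note: compound added about 3h40 before a 20 min TNFalpha stimulation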;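 for inhibition: signal is the nuclear over cytoplasmic p65 intensity ratio per well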); conditions: HUVEC TNFa-induced p65 nuclear translocation; cell count: measured here: nuclei count (cytotoxicity indicator), at 2.08 µM unless noted; inhibition: at 2 µM, stronger effect = higher value unless noted
[2] = inhibitors of mutant huntingtin aggregation, primary screen, imaging, exon1htt(103Q)mCFP cells, high-content imaging (AID 483;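 active = visual image review flags a hit and inhibition of aggregation exceeds 20%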;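 note: compound exposure lasted 3 days before fixation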;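 for nuclei count: percent of the per-plate median nuclei count of sample wells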); conditions: exon1htt(103Q)mCFP cell line, aggregate imaging, at 2 µM; inhibition of aggregation: stronger effect = higher value; nuclei count: measured here: cell count, toxicity
[3] = inhibitors of E-selectin induction by TNFa, primary screen, imaging, HUVEC, immunofluorescence, MLSMR starter and 10KST1 sets (AID 487;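 active = visually confirmed hit in the image check and inhibition above 20%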;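 for inhibition: signal is fraction of cell area covered by stained E-selectin grains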;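 for nuclei count: 100% = median nuclei count of all wells on the same plate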); conditions: HUVEC TNFalpha-induced E-selectin immunofluorescence imaging, at 2 µM; inhibition: stronger effect = higher value; nuclei count: measured here: cell number, toxicity
[4] = biological target: Voltage-gated potassium channel subunit beta-2 (Rattus norvegicus) (UniProt P62483); test: KvBeta enzyme negative modulators, primary screen, biochemical, NADPH fluorescence (AID 622;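 active = fluorescence slope higher than the sample average by over 3 SD, cut at about -0.22 in these data, passing the limit was not always enough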;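 note: slope of raw intensity against log time taken from 70 to 1610 s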); conditions: recombinant KvBeta, 4-cyanobenzaldehyde reduction, at 10 µM, stronger effect = higher value
Chain of Voltage-gated potassium channel subunit beta-2 (Rattus norvegicus) (P62483 whole entry, looked up): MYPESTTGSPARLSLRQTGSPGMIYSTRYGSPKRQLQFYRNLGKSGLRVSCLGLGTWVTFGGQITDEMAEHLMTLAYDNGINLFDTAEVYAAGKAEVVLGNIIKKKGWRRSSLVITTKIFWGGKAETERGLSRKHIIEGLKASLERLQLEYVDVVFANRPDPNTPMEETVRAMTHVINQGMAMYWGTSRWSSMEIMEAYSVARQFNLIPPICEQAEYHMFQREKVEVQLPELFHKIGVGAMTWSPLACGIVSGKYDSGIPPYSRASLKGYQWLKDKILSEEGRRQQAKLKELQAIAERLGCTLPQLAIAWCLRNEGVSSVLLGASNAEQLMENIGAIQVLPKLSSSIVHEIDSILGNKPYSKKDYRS

[5] = biological target: Voltage-gated potassium channel subunit beta-2 (Rattus norvegicus) (UniProt P62483); test: KvBeta positive modulators, primary screen, biochemical, NADPH fluorescence (AID 623;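 active = NADPH fluorescence slope more negative than the mean of all samples by about 3 SD, 99.7% confidence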;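 note: fluorescence intensity change per second fitted from 20 to 320 s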); conditions: Recombinant KvBeta, NADPH fluorescence decrease slope, 10 min; at 10 µM; stronger effect = lower value
[6] = biological target: Muscarinic acetylcholine receptor M4 (Homo sapiens) (UniProt P08173); test: compounds altering M4/GIRK thallium flux, either direction, primary screen, M4 allosteric agonist project, cell-based, HEK293 M4/GIRK, BTC-AM (AID 625); conditions: at 10 µM, actives lie on both sides;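 note: thallium influx through GIRK channels coupled to M4 in HEK293 cells with BTC-AM dye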
Chain of Muscarinic acetylcholine receptor M4 (Homo sapiens) (P08173 whole entry, looked up): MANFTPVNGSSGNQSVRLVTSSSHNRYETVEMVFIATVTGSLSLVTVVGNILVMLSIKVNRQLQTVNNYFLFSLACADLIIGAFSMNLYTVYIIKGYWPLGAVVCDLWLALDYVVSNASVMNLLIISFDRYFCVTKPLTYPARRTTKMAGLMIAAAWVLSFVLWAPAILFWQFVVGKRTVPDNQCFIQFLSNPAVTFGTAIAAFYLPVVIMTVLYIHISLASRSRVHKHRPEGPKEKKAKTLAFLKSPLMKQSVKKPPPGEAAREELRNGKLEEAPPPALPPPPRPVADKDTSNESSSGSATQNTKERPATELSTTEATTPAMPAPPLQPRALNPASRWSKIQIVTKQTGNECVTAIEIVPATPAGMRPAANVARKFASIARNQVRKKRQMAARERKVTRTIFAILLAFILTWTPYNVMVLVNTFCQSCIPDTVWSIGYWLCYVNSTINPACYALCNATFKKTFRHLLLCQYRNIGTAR
Procedure, shortened: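 Assay system: HEK293 cells with M4 receptor and GIRK channels / Controls: carbachol and DMSO controls / Schedule: 1 h dye loading, 2 min kinetic read / Technique: kinetic fluorescence with BTC-AM dye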

[7] = inhibitors of Sendai virus-induced IRF3 signaling, primary screen, TLR/RLR signaling modifier project, cell-based, Sendai virus stimulus, luciferase, 10K MLSCN set (AID 602276;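 active = inhibition at or above 50% at 10 µM; inactive = inhibition below 50%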;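 note: firefly luciferase from ISG56 promoter only with Renilla not read in this screen; 0% = Sendai virus plus DMSO and 100% = medium plus DMSO without virus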); conditions: HEK293 RL24 IRF3 luciferase reporter, at 10 µM, stronger effect = higher value
[8] = inhibitors of poly I:C-induced TLR3 signaling, primary screen, cell-based, poly I:C stimulus, luciferase, 10K MLSCN set (AID 602277;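 active = inhibition of the reporter signal at or above 50%; inactive = inhibition below 50%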); conditions: HEK293-TLR3 RL24 IRF3 luciferase reporter, at 10 µM, stronger effect = higher value
[9] = inhibitors of Chlamydomonas gravitaxis, primary screen, whole organism, Chlamydomonas reinhardtii, WT vs cilia-less mutant, absorbance, 96-well (AID 463189;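 active = inhibition at or above 50% relative to wild type and mutant plate controls; inactive = inhibition below 50%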;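 note: 0% = wild type cc124 cells in DMSO and 100% = ciliumless bld1 mutant cells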); conditions: OD600 absorbance, 2 days, at 10 µM, stronger effect = higher value
[10] = DUSP6 inhibitors restoring Erk phosphorylation by chemical complementation, primary imaging in DUSP6-transfected HeLa (AID 609); conditions: HeLa MKP-3 transfected, phospho-Erk imaging KS statistic, at 10 µM, cells stimulated with TPA for 15 min

Row | Structure (SMILES) | cell count [1] | inhibition [1] | inhibition of aggregation [2] | nuclei count [2] [%] | inhibition [3] | nuclei count [3] [%] | fluorescence slope [4] | NADPH fluorescence slope [5] | fluorescence slope [6] | inhibition [7] | inhibition [8] | inhibition [9] | z-score ([10]; measured here: cell density z-score) | z-score ([10]; measured here: nuclear c-Myc green intensity z-score) | z-score ([10]; measured here: nuclear pErk red intensity z-score, stronger effect = higher value)
1 | OCC12COC3c4ccccc4C(OC1)N32 (stereo not drawn) | 478 | -7.1% (inactive) | -0.1% (inactive) | 109 | -7.2% (inactive) | 112 | -0.538 (inactive) | -4.5e-06 (inactive) | 0.00589 (inactive) | 5.14% (inactive) | 12.6% (inactive) | – | – | – | –
2 | CN[C@@H]1C[C@@H](c2ccc(Cl)c(Cl)c2)c2ccccc21 | – | – | – | – | – | – | – | – | – | – | – | 129% (active) | – | – | –
3 | O=C(c1ccc(CS(=O)(=O)c2ccccc2)o1)N1CCC2(CC1)OCCO2 | 379 | 8% (inactive) | -2% (inactive) | 97 | -80.2% (inactive) | 107 | -0.523 (inactive) | -0.000178 (inactive) | 0.00484 (inactive) | -15.4% (inactive) | -9.63% (inactive) | – | – | – | –
4 | Nc1ccccc1C(=O)OC1CSC1 | 621 | -8.7% (inactive) | -13.4% (inactive) | 102 | -29.1% (inactive) | 93.5 | -0.559 (inactive) | -2.7e-06 (inactive) | 0.00479 (inactive) | 20.2% (inactive) | 15% (inactive) | – | – | – | –
5 | O=C1C2CCCN2C(c2ccc(Cl)c(Cl)c2)N1c1ccccn1 (stereo not drawn) | 499 | -2.1% (inactive) | 0.2% (inactive) | 98.4 | 17.4% (inactive) | 101 | -0.552 (inactive) | -4e-05 (inactive) | 0.00578 (inactive) | 17.8% (inactive) | 12.7% (inactive) | – | – | – | –
6 | COc1ccc(OC)c(C2=NOC(C(=O)N3CCC4(CC3)OCCO4)C2)c1 (stereo not drawn) | 789 | -17.7% (inactive) | 4% (inactive) | 84.6 | -52.4% (inactive) | 77.7 | -0.234 (inactive) | -6.7e-06 (inactive) | 0.00835 (inactive) | 10.6% (inactive) | 17% (inactive) | – | – | – | –
7 | N#Cc1ccccc1Cn1cc(C(=O)c2ccco2)c2ccccc21 | 353 | 6% (inactive) | 23.1% (inactive) | 76.5 | -3.7% (inactive) | 80.5 | -0.254 (inactive) | -2.3e-05 (inactive) | 0.00586 (inactive) | 16.6% (inactive) | 15.1% (inactive) | – | – | – | –
8 | CC(C)OC(=O)c1c(N)n(CC2CCCO2)c2nc3ccccc3nc12 (stereo not drawn) | 470 | -5.1% (inactive) | 23.6% (inactive) | 104 | -26.3% (inactive) | 191 | -0.0217 (active) | 1.4e-05 (inactive) | 0.00718 (inactive) | 9.43% (inactive) | 13.4% (inactive) | – | – | – | –
9 | CC(=NCc1cccnc1)c1c(O)n(Cc2ccccc2)c(=O)[nH]c1=O | 421 | 1.2% (inactive) | -11.9% (inactive) | 120 | -174% (inactive) | 126 | -0.492 (inactive) | 0.000113 (inactive) | 0.0065 (inactive) | 9.01% (inactive) | 3.95% (inactive) | – | – | – | –
10 | O=C(Cn1c2c(c(-c3ccccc3Cl)cc1=O)CCC2)N1CCC2(CC1)OCCO2 | 861 | -5% (inactive) | -9% (inactive) | 107 | -175% (inactive) | 125 | -0.605 (inactive) | 9.7e-06 (inactive) | 0.00803 (inactive) | -8.12% (inactive) | -12.2% (inactive) | – | – | – | –
11 | O=c1[nH]c(=O)n(Cc2ccccc2)c(O)c1C=NCCCO | 414 | -6.5% (inactive) | 24.4% (inactive) | 90.8 | -59% (inactive) | 128 | -0.52 (inactive) | -3e-05 (inactive) | 0.00467 (inactive) | 16.7% (inactive) | 16.9% (inactive) | – | – | – | –
12 | Oc1ccc(C2NCc3ccccc3-n3cccc32)cc1Cl (stereo not drawn) | 668 | -13.6% (inactive) | 35.1% (inactive) | 127 | -48.5% (inactive) | 110 | -0.46 (inactive) | -3.3e-05 (inactive) | 0.00669 (inactive) | 4.87% (inactive) | 23.9% (inactive) | – | – | – | –
13 | NC(=O)CSP(=O)(c1ccccc1)c1ccccc1 | 427 | -3.5% (inactive) | 4.2% (inactive) | 110 | -31.5% (inactive) | 105 | -0.541 (inactive) | -3.8e-05 (inactive) | 0.00487 (inactive) | 6.33% (inactive) | 18.3% (inactive) | – | – | – | –
14 | CCCCn1c(O)c(C(C)=NCCc2ccccc2)c(=O)[nH]c1=O | 280 | -5.3% (inactive) | 16.4% (inactive) | 72.1 | -114% (inactive) | 187 | -0.454 (inactive) | -0.000351 (inactive) | 0.00293 (inactive) | 3.98% (inactive) | -8.74% (inactive) | – | – | – | –
15 | CCC(C)NC(=O)c1c(N)n(CC2CCCO2)c2nc3ccccc3nc12 (stereo not drawn) | 603 | -1.4% (inactive) | -0.7% (inactive) | 80.9 | -13.3% (inactive) | 128 | -0.058 (active) | 1.6e-05 (inactive) | 0.00598 (inactive) | 14.8% (inactive) | 17.6% (inactive) | – | – | – | –
16 | CCCCn1c(O)c(C(C)=Nc2cccc(C(=O)O)c2)c(=O)[nH]c1=O | 278 | 6.8% (inactive) | 4.7% (inactive) | 75.2 | -151% (inactive) | 199 | -0.604 (inactive) | 2.7e-05 (inactive) | 0.00369 (inactive) | 4.58% (inactive) | 3.8% (inactive) | – | – | – | –
17 | CC(=O)N1CC(=O)Nc2ccc(Cl)cc2C1c1ccc(F)cc1 (stereo not drawn) | 416 | 20.8% (inactive) | -6.1% (inactive) | 103 | -45.1% (inactive) | 105 | -0.569 (inactive) | -1.5e-05 (inactive) | 0.00574 (inactive) | -2.3% (inactive) | -0.788% (inactive) | – | – | – | –
18 | Cc1cc(N2C(=O)C3CCCN3C2c2cccc(Cl)c2)no1 (stereo not drawn) | 465 | -3.9% (inactive) | 8.2% (inactive) | 97.3 | 28.8% (inactive) | 91.4 | -0.543 (inactive) | -2.7e-05 (inactive) | 0.00553 (inactive) | 13.2% (inactive) | 22.3% (inactive) | – | – | – | –
19 | CCN1CCN(c2ncnc3ccc(Br)cc23)CC1 | 207 | 2.1% (inactive) | 48% (active) | 77.2 | -79% (inactive) | 99.3 | -0.583 (inactive) | 2.1e-06 (inactive) | 0.00395 (inactive) | 13.3% (inactive) | 8.78% (inactive) | – | – | – | –
20 | COCCOC(=O)C1=C(N)Oc2c(c(=O)oc3ccccc23)C1c1ccncc1 (stereo not drawn) | 329 | 2.2% (inactive) | 1.7% (inactive) | 73 | 1.8% (inactive) | 73.8 | -0.474 (inactive) | -1.3e-05 (inactive) | 0.00616 (inactive) | 14.5% (inactive) | 27.3% (inactive) | – | – | – | –
21 | CC[C@@H]1C(=O)OC[C@@H]1Cc1cncn1C | – | – | – | – | – | – | – | – | – | – | – | – | 0.654 and -2.12 | -1.14 and -0.253 | 0.525 and 1.62
